The values that follow come from ChEMBL document CHEMBL4011632, “Design, Synthesis, and Evaluation of Thiazolidine-2,4-dione Derivatives as a Novel Class of Glutaminase Inhibitors” (J Med Chem, 2017).

Series [1] relates to ASPC1. The series is described as follows: Anticlonogenic activity against human Aspc-1 cells at 2 uM after 21 days by crystal violet staining based assay relative to control. Particulars: ASPC1, 504 h. It counts as functional. The method in brief:
(§1)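 Anchorage-dependent colony formation: AsPC-1 cells seeded at 1000 cells/well in six-well plates and treated with compound. Colony formation is expressed as percent of vehicle treatment. Mean ± SD from at least three independent experiments, each in duplicate.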

The subject of series [2] is ASPC1. As to the kind of experiment: Anticlonogenic activity against human Aspc-1 cells at 10 uM after 21 days by crystal violet staining based assay relative to control. It counts as functional. Particulars: ASPC1, 504 h. A digest of the protocol: as §1
The subject of series [3] is ASPC1. The series is described as follows: Growth inhibition of human Aspc-1 cells after 72 hrs by MTS assay. It counts as functional, cell-based. Particulars: ASPC1, 72 h. The method in brief:
(§2)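 Growth inhibition by MTS viability read-out. Cells seeded in 96-well plates at 4000/well (AsPC-1) or 8500/well (MDA-MB-231). Mean ± SD from at least three independent experiments, each in duplicate.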
For orientation: Formazan colour is commonly taken as a measure of viable cells.

For series [4], the system named is MDA-MB-231. As to the kind of experiment: Growth inhibition of human MDA-MB-231 cells after 72 hrs by MTS assay. It counts as functional, cell-based. Conditions: MDA-MB-231, 72 h. The method in brief:
as §2

Series [5] addresses T1, Glutaminase liver isoform, mitochondrial (Homo sapiens) (UniProt Q9UI32).
T1 sequence (whole entry): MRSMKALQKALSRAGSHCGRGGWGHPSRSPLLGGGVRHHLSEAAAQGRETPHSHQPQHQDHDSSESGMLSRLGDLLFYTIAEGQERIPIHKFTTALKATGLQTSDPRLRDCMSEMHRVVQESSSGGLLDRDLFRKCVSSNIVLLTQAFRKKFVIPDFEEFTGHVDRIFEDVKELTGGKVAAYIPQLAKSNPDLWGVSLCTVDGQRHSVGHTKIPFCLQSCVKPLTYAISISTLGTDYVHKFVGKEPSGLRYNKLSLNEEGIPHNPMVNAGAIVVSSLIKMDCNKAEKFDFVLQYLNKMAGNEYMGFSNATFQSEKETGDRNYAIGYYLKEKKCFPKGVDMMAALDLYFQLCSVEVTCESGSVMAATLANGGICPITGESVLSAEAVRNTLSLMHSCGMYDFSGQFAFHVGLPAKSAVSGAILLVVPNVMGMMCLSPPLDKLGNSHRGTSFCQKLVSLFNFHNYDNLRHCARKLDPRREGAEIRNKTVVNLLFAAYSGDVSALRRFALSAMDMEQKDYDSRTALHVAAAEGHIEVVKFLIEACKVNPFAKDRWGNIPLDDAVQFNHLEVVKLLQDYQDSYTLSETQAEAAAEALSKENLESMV
As to the kind of experiment: Inhibition of human GLS2 in GLS1 deficient human Aspc-1 cells assessed as decrease in cellular glutamate production at 3.13 to 100 uM after 4 hrs by amplex red glutamic acid assay. The method in brief:
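GLS-knockout AsPC-1 cells made with GLS-KO ZFN mRNA, single-cell cloned, and grown in glutamine-free RPMI 1640 with 10% FBS. Cells seeded at 30 000/well and grown 24 h at 37 °C. Treated 4 h with 1% DMSO vehicle or 3.13−100 μM inhibitor, washed with PBS, and lysed in NP-40 buffer (4 °C, 20 min). Lysate glutamate measured by Amplex Red. Three independent experiments in duplicate.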

A short description of series [6]: Terminal half life in Sprague-Dawley rat at 2 mg/kg, iv by HPLC-MS analysis. The series is classed as ADME, organism-based. Particulars: in vivo, read-out: beta t1/2 (converted). The method in brief: (§3)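 Male rats (330−380 g, 9−10 weeks old), jugular-vein cannulated 1 day before dosing, n = 3. Dosed iv in DMA/PEG400 (20%/80%, v/v) or po in 1% CMC/0.5% Tween-80. Blood (100 μL) drawn at 0, 2 min, 5 min (iv only), 15 and 30 min, and 1, 2, 4, 6, 8 and 24 h. Plasma measured by LC-MS/MS; parameters from noncompartmental analysis.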

Series [7] in a line: Terminal half life in Sprague-Dawley rat at 10 mg/kg, po by HPLC-MS analysis. Conditions: in vivo, read-out: beta t1/2 (converted). It counts as ADME, organism-based. The method in brief:
as §3

A short description of series [8]: Volume of distribution at steady state in Sprague-Dawley rat at 2 mg/kg, iv by HPLC-MS analysis. It counts as ADME, organism-based. Conditions: in vivo, read-out: Vdss. The method in brief:
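Male rats (330−380 g, 9−10 weeks old), quarantined 1 week, jugular-vein cannula implanted 1 day before dosing; n = 3. Single iv dose in DMA/PEG400 (20%/80%, v/v). Blood (100 μL) was drawn via cannula at 0, 2, 5, 15, 30 min and 1, 2, 4, 6, 8, 24 h and kept on ice. Plasma was analysed by HPLC−MS/MS. Vss came from noncompartmental analysis.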

Series [9] can be described thus: Cmax in Sprague-Dawley rat at 10 mg/kg, po by HPLC-MS analysis. Conditions: in vivo. Further details: dose 10 mg/kg, route oral. It counts as ADME, organism-based. The method in brief:
as §3

Series [10] is described as follows: Tmax in Sprague-Dawley rat at 10 mg/kg, po by HPLC-MS analysis. The series is classed as ADME, organism-based. Conditions: in vivo. A digest of the protocol:
as §3

Series [11] is described as follows: AUC (0 to infinity) in Sprague-Dawley rat at 2 mg/kg, iv by HPLC-MS analysis. Details: dose 2 mg/kg, route intravenous, time infinity. The series is classed as ADME, organism-based. Conditions: in vivo. A digest of the protocol:
as §3

Series [12] is described as follows: AUC (0 to infinity) in Sprague-Dawley rat at 10 mg/kg, po by HPLC-MS analysis. It counts as ADME, organism-based. Further details: dose 10 mg/kg, time infinity, route oral. Particulars: in vivo. The method in brief:
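Male rats (330−380 g, 9−10 weeks old), jugular-vein cannulated 1 day before dosing, n = 3. Oral dose given in 1% CMC/0.5% Tween-80. Blood (100 μL) taken via cannula at 0, 15 and 30 min and 1, 2, 4, 6, 8 and 24 h, kept on ice. Plasma analysed by HPLC−tandem MS. Parameters from noncompartmental analysis.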

Series [13] is described as follows: Oral bioavailability in Sprague-Dawley rat at 10 mg/kg by HPLC-MS analysis. Particulars: in vivo. It counts as ADME, organism-based. The method in brief:
as §3

The test system of series [14] is ASPC1. As to the kind of experiment: Antitumor activity against human Aspc-1 cells xenografted in Balb/cAnN.Cg-Foxn1nu/CrlNarl mouse assessed as tumor growth inhibition at 25 mg/kg, ip once daily administered for 5 days followed by 2 days without dosing for 43 days relative to control. It counts as functional. Particulars: read-out: TGI. The method in brief: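 Male nude mice (7−8 weeks, 18−22 g) received 4.5 × 10^6 AsPC-1 cells sc in the right flank, in HBSS mixed 1:1 with Matrigel. Mice were randomized once mean tumor reached ~100 mm3 (day 1). Dosing was ip once daily, 5 days on/2 days off, with 2% DMSO/PBS as vehicle. Tumors were measured twice weekly, V = ab²/2. %TGI = [1 − ((Tt − T0)/(Ct − C0))] × 100 from median volumes; Student's t test.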
Background: Xenograft models place foreign cells or tissue in a host animal.

Series [15] is described as follows: Inhibition of recombinant human His-tagged KGA S384A mutant expressed in Escherichia coli BL21(DE3)pLysS using glutamine substrate preincubated for 10 mins followed by substrate addition measured after 60 mins.
A short description of series [16]: Inhibition of recombinant human His-tagged KGA R387A mutant expressed in Escherichia coli BL21(DE3)pLysS using glutamine substrate preincubated for 10 mins followed by substrate addition measured after 60 mins.
Series [17] can be described thus: Inhibition of recombinant human His-tagged KGA R387L mutant expressed in Escherichia coli BL21(DE3)pLysS using glutamine substrate preincubated for 10 mins followed by substrate addition measured after 60 mins.
Series [18] is described as follows: Inhibition of recombinant human His-tagged KGA K507A mutant expressed in Escherichia coli BL21(DE3)pLysS using glutamine substrate preincubated for 10 mins followed by substrate addition measured after 60 mins.
Series [19] deals with ASPC1. As to the kind of experiment: Synergistic cytotoxicity against human Aspc-1 cells assessed as reduction in cell viability at ED50 in presence of doxorubicin by MTS assay. The series is classed as functional. A digest of the protocol:
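AsPC-1 cells treated with compound combinations and viability read by MTS. Combination index at ED50, ED75 and ED90 calculated by the Chou−Talalay method. CI = 1 additive, <1 synergism, >1 antagonism. Representative of three independent experiments.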

Active and inactive are the calls of the source. No cut-off for these calls is given here.

Take `O=C(Cc1ccccc1)Nc1nnc(CCSCCc2nnc(NC(=O)Cc3ccccc3)s2)s1`: at 2 µM the inhibition in series [1] was 41%. Further, the inhibition (commonly the percentage by which the read-out fell short of the control) at 10 µM in series [2] stood at 98%. The IC50 (as a rule, the point on the concentration scale where inhibition reaches its midpoint) in series [3] was determined as 10.2 µM; in series [4], 6.8 µM; in series [15], 65 nM; in [16] it was 63 nM; in series [17] it was 345 nM; in [18] it was 66 nM. For the same compound, the inhibition entry in series [5] is “inactive”. Besides, the half-life is 318 min in series [6] and 120 min in series [7]. In series [8], the Vd is 8.8 L/kg. In series [9], the highest level (Cmax) was 40 ng/mL. Further, the Tmax (in general, the time at which the peak concentration occurs) in series [10] amounted to 42 min. Further, the AUC(0-inf) (commonly total exposure, with the tail of the curve extrapolated) in series [11] is 636 ng·h/mL; in [12], 73 ng·h/mL. Also, the bioavailability (in general, dose-corrected exposure relative to a reference, in per cent) in series [13] was found to be 2%. Also, the inhibition in vivo at 25 mg/kg in series [14] was determined as 55%. Besides, in series [19], the CI is on record as 0.45 - 0.68.
